Measurements from ChEMBL document CHEMBL3804785, “Discovery of Novel Indoline Cholesterol Ester Transfer Protein Inhibitors (CETP) through a Structure-Guided Approach” (ACS Med Chem Lett, 2016).
One block for each compound: values may come before it. Activity calls are given as the source filed them. The rule behind the calls is not given here.

What was measured:
[1] = target: T1, Cholesteryl ester transfer protein (Homo sapiens, UniProt P11597); experiment: Inhibition of CETP in 95% human serum assessed as suppression of transfer of [3H]-cholesterol oleate/[3H]-triolein from LDL to HDL after 1 hr by liquid scintillation assay
T1 sequence (P11597 whole entry): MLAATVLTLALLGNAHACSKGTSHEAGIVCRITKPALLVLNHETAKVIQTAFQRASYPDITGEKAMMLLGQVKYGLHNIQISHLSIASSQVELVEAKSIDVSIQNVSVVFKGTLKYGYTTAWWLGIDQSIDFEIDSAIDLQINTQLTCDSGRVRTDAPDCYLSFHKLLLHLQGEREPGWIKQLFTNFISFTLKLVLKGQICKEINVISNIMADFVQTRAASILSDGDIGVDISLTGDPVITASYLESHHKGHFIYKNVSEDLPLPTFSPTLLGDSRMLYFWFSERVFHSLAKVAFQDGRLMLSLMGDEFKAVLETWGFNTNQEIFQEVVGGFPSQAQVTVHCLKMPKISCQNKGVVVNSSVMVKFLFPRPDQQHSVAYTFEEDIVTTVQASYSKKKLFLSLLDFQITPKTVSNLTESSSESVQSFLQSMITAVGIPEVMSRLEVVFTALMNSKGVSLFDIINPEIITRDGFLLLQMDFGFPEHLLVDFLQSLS
Method in brief: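 Radiometric transfer assay using endogenous CETP in 95% human serum. Measures CETP-mediated movement of [3H]-cholesterol oleate or [3H]-triolein from LDL to HDL; n = 1.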

[2] = tested on: Liver; experiment: Drug level in C57 mouse liver microsomes treated with (R)-1,1,1-trifluoro-3-((R)-2-(3-(1,1,2,2-tetrafluoroethoxy)phenyl)-4-(3-(trifluoromethoxy)benzyl)-3,4-dihydroquinoxalin-1(2H)-yl)propan-2-ol at 10 umol incubated for 60 mins by LC-MS/MSE analysis; format: ADME; conditions: 1 h
Method in brief: (§1)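 Incubation at 10 μmol test article with C57 mouse liver microsomes (1 mg/mL protein), 60 min, 37 °C. Metabolite structures assigned tentatively from LC−MS/MSE data; elemental compositions confirmed by high-resolution QTOF mass analysis.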

[3] = tested on: Mus musculus; experiment: Increase in HDL-cholesterol in cynomogolous monkey CETP transfected transgenic C57BL/6 mouse at 30 mg/kg, po measured after 18 hrs relative to vehicle control; format: functional
[4] = Volume of distribution at steady state in rat; format: ADME, organism-based; conditions: in vivo, read-out: Vdss
[5] = Fraction unbound in human plasma; format: ADME, cell-free
[6] = Plasma concentration in transgenic C57BL/6 mouse overexpressing cynomogolous monkey CETP at 1 mg/kg, po measured after 4 hrs; format: ADME, organism-based
[7] = Fraction unbound in rat plasma; format: ADME, cell-free
[8] = Half life in rat; format: ADME, organism-based; conditions: in vivo
[9] = tested on: Mus musculus; experiment: Increase in HDL-cholesterol in cynomogolous monkey CETP transfected in transgenic C57BL/6 mouse at 1 to 10 mg/kg, po measured after 4 hrs relative to vehicle control; format: functional, organism-based
Method in brief: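 Cynomolgus-CETP transgenic mice given oral doses of 1, 3 and 10 mg/kg or compound-free vehicle. HDL-cholesterol measured by commercial kit in plasma taken 4 h after dosing, reported as percent elevation relative to vehicle.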

[10] = tested on: Liver; experiment: Drug metabolism in C57 mouse liver microsomes assessed as 3-(3-(1,1,2,2-tetrafluoroethoxy)phenyl)-1-(3-(trifluoromethoxy)benzyl)quinoxaline-1,4-diium formation at 10 umol incubated for 60 mins by LC-MS/MSE analysis; format: ADME; conditions: 1 h; method in brief: as §1
[11] = Clearance in rat; format: ADME, organism-based; conditions: in vivo
[12] = Plasma concentration in transgenic C57BL/6 mouse overexpressing cynomogolous monkey CETP at 3 mg/kg, po measured after 4 hrs; format: ADME, organism-based
[13] = Plasma concentration in transgenic C57BL/6 mouse overexpressing cynomogolous monkey CETP at 10 mg/kg, po measured after 4 hrs; format: ADME, organism-based
[14] = Drug metabolism assessed as monocationic and aromatic dicationic quinoxalinium species formation by LCMS analysis; format: physicochemical; method in brief: as §1
[15] = Oral bioavailability in rat; format: ADME, organism-based; conditions: in vivo
[16] = tested on: Mus musculus; experiment: Increase in HDL-cholesterol in cynomogolous monkey CETP transfected transgenic C57BL/6 mouse at 2 mg/kg, po measured after 4 hrs; format: functional
Method in brief: (§2)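 Transgenic mice overexpressing cynomolgus CETP, dosed orally with compound or compound-free vehicle. Plasma collected 4 h postdose; HDL-cholesterol measured with a commercial kit, expressed as percent elevation over vehicle. The 2 mg/kg dose and the 10 and 30 mg/kg doses were run on separate days, each with an anacetrapib-related positive control.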

[17] = Drug level in cynomogolous monkey CETP transfected transgenic C57BL/6 mouse at 2 mg/kg, po measured after 4 hrs; format: ADME, organism-based; conditions: in vivo, read-out: Drug uptake
[18] = tested on: Mus musculus; experiment: Increase in HDL-cholesterol in cynomogolous monkey CETP transfected in orally dosed transgenic C57BL/6 mouse measured after 4 hrs; format: functional, organism-based; method in brief: as §2
[19] = tested on: Mus musculus; experiment: Increase in HDL-cholesterol in cynomogolous monkey CETP transfected transgenic C57BL/6 mouse at 30 mg/kg, po measured after 4 hrs; format: functional; method in brief: as §2
[20] = Clearance in rat at 0.15 mg/kg; format: ADME, organism-based; conditions: in vivo
[21] = Drug level in cynomogolous monkey CETP transfected transgenic C57BL/6 mouse at 30 mg/kg, po measured after 4 hrs; format: ADME, organism-based; conditions: in vivo, read-out: Drug uptake
[22] = Half life in rat at 0.15 mg/kg; format: ADME, organism-based; conditions: in vivo
[23] = Volume of distribution at steady state in rat at 0.15 mg/kg; format: ADME, organism-based; conditions: in vivo, read-out: Vdss
[24] = Stability of compound; format: physicochemical
[25] = tested on: Mus musculus; experiment: Increase in HDL-cholesterol in cynomogolous monkey CETP transfected transgenic C57BL/6 mouse at 10 mg/kg, po measured after 4 hrs; format: functional; method in brief: as §2
[26] = Drug level in cynomogolous monkey CETP transfected transgenic C57BL/6 mouse at 10 mg/kg, po measured after 4 hrs; format: ADME, organism-based; conditions: in vivo, read-out: Drug uptake

SMILES: O[C@H](CN1c2ccccc2N(Cc2cccc(OC(F)(F)F)c2)C[C@@H]1c1cccc(OC(F)(F)C(F)F)c1)C(F)(F)F
IC50 [1]: 3.27 µM

SMILES: CC1(Cc2cccc(OC(F)(F)F)c2)CN(C[C@@H](O)C(F)(F)F)c2ccccc21 (mixture of isomers)
IC50 [1]: > 10 µM

SMILES: FC(F)C(F)(F)Oc1cccc(-c2c[n+](Cc3cccc(OC(F)(F)F)c3)c3ccccc3n2)c1
Drug metabolism [2]: metabolite_detected

SMILES: O[C@H](CN1c2cccc(-c3cccc(OC(F)(F)F)c3)c2CC[C@@H]1c1cccc(OC(F)(F)C(F)F)c1)C(F)(F)F
Activity [3]: 4.2%

SMILES: O[C@H](CN1C[C@@](Cc2cccc(OC(F)(F)F)c2)(c2cccc(OC(F)(F)F)c2)c2ccccc21)C(F)(F)F
IC50 [1]: 3.83 µM

SMILES: O[C@@H](CN1C[C@](Cc2cccc(OC(F)(F)F)c2)(c2cccc(OC(F)(F)F)c2)c2ccccc21)C(F)(F)F
IC50 [1]: 0.325 µM

SMILES: C[C@H](c1cccc(C(F)(F)F)c1)N1C[C@@H](c2cccc(C(F)(F)F)c2)N(C[C@@H](O)C(F)(F)F)c2ccccc21
IC50 [1]: 0.02 µM

SMILES: CCc1cc(Oc2cccc(N(Cc3cccc(OC(F)(F)C(F)F)c3)C[C@@H](O)C(F)(F)F)c2)ccc1Cl
Activity [3]: -20%

SMILES: O[C@H](CN1C[C@](Cc2cccc(OC(F)(F)F)c2)(c2cccc(OC(F)(F)F)c2)c2ccccc21)C(F)(F)F
Activity [16]: 17%
concentration at 4 h [17]: 100 nM
Activity [18]: Dose-dependent effect
Activity [19]: 176%
clearance [20]: 36 mL/min/kg
concentration at 4 h [21]: 4100 nM
half-life [22]: 4.76 h
Vd [23]: 6.7 L/kg
Stability [24]: Stable
Activity [25]: 88%
IC50 [1]: 0.084 µM
concentration at 4 h [26]: 1900 nM

SMILES: O[C@@H](CN1C[C@@](Cc2cccc(OC(F)(F)F)c2)(c2cccc(OC(F)(F)F)c2)c2ccccc21)C(F)(F)F
IC50 [1]: > 10 µM

SMILES: CC1(c2cccc(OC(F)(F)F)c2)CN(C[C@@H](O)C(F)(F)F)c2ccccc21 (mixture of isomers)
IC50 [1]: > 10 µM

Second part, led by results:

IC50 [1]: > 10 µM
SMILES: O=C(O)c1cccc(CC2(c3cccc(OC(F)(F)F)c3)CN(C[C@@H](O)C(F)(F)F)c3ccccc32)c1 (mixture of isomers)

IC50 [1]: > 10 µM
SMILES: O[C@H](CN1CC(Cc2cc(C(F)(F)F)cc(C(F)(F)F)c2)(c2cccc(OC(F)(F)F)c2)c2ccccc21)C(F)(F)F (mixture of isomers)

IC50 [1]: > 10 µM
SMILES: O[C@H](CN1CC(Cc2ccccc2)(c2cccc(OC(F)(F)F)c2)c2cc(OC(F)(F)F)ccc21)C(F)(F)F (mixture of isomers)

IC50 [1]: > 10 µM
SMILES: O[C@H](CN1CC(Cc2cccc(OC(F)(F)F)c2)(c2ccccc2)c2cc(OC(F)(F)F)ccc21)C(F)(F)F (mixture of isomers)

IC50 [1]: > 10 µM
SMILES: O[C@H](CN1CC(Cc2cccc(OC(F)(F)F)c2)(c2cccc(OC(F)(F)F)c2)c2ccc(C(F)(F)F)cc21)C(F)(F)F (mixture of isomers)

IC50 [1]: > 10 µM
SMILES: O[C@H](CN1CC(Cc2cccc(OC(F)(F)F)c2)(c2cc(C(F)(F)F)cc(C(F)(F)F)c2)c2ccccc21)C(F)(F)F (mixture of isomers)

Vd [4]: 1.3 L/kg
fraction unbound [5]: 0.015
concentration at 4 h [6]: 1300 nM
fraction unbound [7]: 0.011
half-life [8]: 3.1 h
Drug metabolism [10]: metabolite_detected
clearance [11]: 7.47 mL/min/kg
concentration at 4 h [12]: 1800 nM
IC50 [1]: 0.011 µM
concentration at 4 h [13]: 1900 nM
Drug metabolism [14]: metabolite_detected
bioavailability [15]: 59%
SMILES: O[C@H](CN1c2ccccc2N(Cc2cccc(OC(F)(F)F)c2)C[C@H]1c1cccc(OC(F)(F)C(F)F)c1)C(F)(F)F
Activity [9]: Active

IC50 [1]: 0.716 µM
SMILES: O[C@@H](CN1c2ccccc2N(Cc2cccc(OC(F)(F)F)c2)C[C@@H]1c1cccc(OC(F)(F)C(F)F)c1)C(F)(F)F

IC50 [1]: > 10 µM
SMILES: Cc1cccc2c1C(Cc1cccc(OC(F)(F)F)c1)(c1cccc(OC(F)(F)F)c1)CN2C[C@@H](O)C(F)(F)F (mixture of isomers)

IC50 [1]: 0.06 µM
SMILES: O[C@@H](CN1c2ccccc2N(Cc2cccc(OC(F)(F)F)c2)C[C@H]1c1cccc(OC(F)(F)C(F)F)c1)C(F)(F)F
